Screening results from PubChem BioAssay.
In the library only some 2% were active in any assay of this set; here they are far more common.
rRNA inh HTS: reduced GFP signal of wild-type E. coli, primary screen, bacterial rRNA inhibitor project, GFP/RFP fluorescence, OD600, single point | AID 720706, 2013 | GFP signal change (wild-type ribosome), % (no concentration beside the values) | E. coli WT GFP vs humanized-ribosome RFP mutants, 24 h; hits give low values; DMSO median 0, no signal -100 | 1.6% of 350,000 active;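 active means significant combined selectivity score with lowered wild-type GFP, culture density cut under 30%, mutant RFP and density less affected; inactive means any of these conditions unmet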
RAD52 inh: RAD52 DNA annealing inhibitors, primary screen, biochemical, FRET, single point, set 2 | inhibition, % at 18.7 µM | 0.46% of 360,000 active | recombinant RAD52 DNA annealing, FRET fluorescence | DNA repair protein RAD52 homolog (Homo sapiens), P43351;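 active means every replicate showing at least 50% inhibition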
Target sequence (P43351 whole entry, looked up): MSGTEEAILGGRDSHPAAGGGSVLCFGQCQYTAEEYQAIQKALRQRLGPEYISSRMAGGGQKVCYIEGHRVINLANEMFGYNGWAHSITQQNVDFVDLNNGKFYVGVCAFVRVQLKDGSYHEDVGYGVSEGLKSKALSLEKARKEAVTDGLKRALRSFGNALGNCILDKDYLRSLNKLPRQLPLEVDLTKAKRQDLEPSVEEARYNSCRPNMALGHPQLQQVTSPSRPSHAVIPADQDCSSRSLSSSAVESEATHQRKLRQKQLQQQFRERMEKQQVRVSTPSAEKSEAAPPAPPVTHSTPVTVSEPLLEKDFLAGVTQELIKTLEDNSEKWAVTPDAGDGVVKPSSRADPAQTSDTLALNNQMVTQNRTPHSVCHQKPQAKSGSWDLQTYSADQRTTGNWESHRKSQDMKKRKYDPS
Xi reactivation: activators of inactive X chromosome reactivation, primary screen, imaging, XiGFP fibroblasts, GFP high-content imaging, set 2. XiGFP mouse fibroblasts, % GFP-positive cells imaging, 3 d; cells co-treated with 5-aza-dC sensitizer; scaled so ellipticine positive control = 100%. activation, % at 7.58 µM. 0.055% of 360,000 active. AID 743238, 2013;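 active means mean normalized replicate activation at least 10% and every replicate at or above 10%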
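assay system = SV40-immortalized XiGFP fibroblast cells, line 68-5-11 | buffer or medium = DMEM plus 5-aza-dC sensitizer | doses = single-point pinned compound dosing | times = 3-day compound exposure, then 15 min fixation at room temperature | benchmarks = positive control ellipticine, 6 µM final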
RAD54 inh: inhibitors of human RAD54 branch migration, primary screen, biochemical, fluorescence, single point. DNA repair and recombination protein RAD54-like (Homo sapiens), Q92698. AID 602329, 2012. RAD54 Holliday junction branch migration, FAM/BHQ fluorescence. 0.14% of 360,000 active. inhibition, % at 10.4 µM;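 active means mean normalized replicate activity at least 40 and at least half of replicates scoring 40 or more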;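 further: inhibitors cause a drop in the FAM fluorescence signal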
E-sel inducer: E-selectin induction in HUVECs, primary screen, imaging, HUVEC, immunofluorescence imaging, single point; P16581; normalized: neutral wells 0, TNF-alpha wells 100; activation, % at 7.58 µM; 0.37% of 260,000 active; AID 686992, 2013;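 active means mean E-selectin-positive cell signal at least 10% of the positive control, reached in at least 60% of replicates, without over 20% cell loss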
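assay system = HUVEC, human umbilical vein endothelial cells | input = 3,000 HUVEC seeded per well | medium = EGM-2 growth medium on 0.1% gelatin-coated wells | dosing = one compound dose added by pin transfer | signal = immunofluorescence imaging | read-out basis = % PE-positive cells | control set = TNF-alpha, DMSO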
PglD DTNB: C. jejuni PglD acetyltransferase inhibitors, primary screen, biochemical, DTNB colorimetric, single point; UDP-N-acetylbacillosamine N-acetyltransferase PglD (Campylobacter jejuni); purified PglD enzyme, DTNB colorimetric CoA detection; inhibition, % at 12.5 µM; 0.098% of 360,000 active; in the data active means inhibition above about 16%, passing the limit was not always enough
Large screens that a line does not name were inactive.

O=C(CN1CCCCCC1)Nc1ccccc1Oc1ccccc1	rRNA inh HTS -41
CN(C)CC(=O)N1CC(=O)N2[C@H](CO)[C@@H](c3ccc(/C=C/c4ccccc4)cc3)[C@H]2C1	none (no result: RAD54 inh, PglD DTNB)
Cc1cccc(C)c1Nc1c(-c2ccc(N3CCOCC3)cc2)nc2ncccn12	rRNA inh HTS -24.6
c1ccc(CCNc2ncnc3c2cnn3-c2ccccc2)cc1	rRNA inh HTS -52.9 (no result: Xi reactivation, E-sel inducer)
C[C@@H]1CN([C@@H](C)CO)C(=O)c2cc(NS(=O)(=O)c3cccs3)ccc2O[C@H]1CN(C)C(=O)Nc1ccc2c(c1)OCO2	E-sel inducer 284
C[C@@H]1CN([C@@H](C)CO)C(=O)c2cc(NC(=O)Nc3ccccc3)ccc2O[C@H]1CN(C)Cc1ccccc1	none
COc1ccc(Oc2nc(-c3ccccn3)ncc2OC)cc1	rRNA inh HTS -28 (no result: RAD54 inh, E-sel inducer, PglD DTNB)
COc1ccc(CN(C)C[C@@H]2Oc3ccc(NC(=O)Nc4ccc(F)cc4)cc3C(=O)N([C@H](C)CO)C[C@H]2C)cc1	RAD54 inh 72
CC(C)C#Cc1cnc2c(c1)C(=O)N([C@H](C)CO)C[C@@H](C)[C@H](CN(C)C(=O)CC1CC1)O2	none
COc1ccc(Cc2nnc(NC(=O)c3ccccc3[N+](=O)[O-])s2)cc1	rRNA inh HTS -29.8
CO[C@H]1CN(C)C(=O)c2cc(NC(=O)c3ccc4c(c3)OCO4)ccc2OC[C@H](C)N(CC2CC2)C[C@H]1C	none
Cc1cc(C)cc(NC(=O)c2cc(Cl)sc2Cl)c1	none (no result: rRNA inh HTS, RAD52 inh, RAD54 inh, E-sel inducer, PglD DTNB)
O=C(COc1ccc2c3c(c(=O)oc2c1)CCC3)NC1CCN(Cc2ccccc2)CC1	rRNA inh HTS -29 (no result: E-sel inducer)
C[C@H](CO)N1C[C@H](C)[C@H](CN(C)Cc2ccccc2)Oc2ccc(NC(=O)Cn3cnnn3)cc2C1=O	none
C[C@H]1CN([C@@H](C)CO)S(=O)(=O)c2ccc(C#Cc3ccc(F)cc3)cc2O[C@H]1CN(C)C(=O)CN(C)C	RAD52 inh 71.0
c1ccc(Cc2cnc(N3CCN(Cc4cccc(-c5ccsc5)n4)CC3)nc2)cc1	rRNA inh HTS -36 (no result: RAD54 inh, PglD DTNB)
O=C(CCC(=O)N1CCOCC1)Nc1ccc(Cl)c(Cl)c1	E-sel inducer 85.2
Cc1nn(Cc2ccccc2)c(C)c1NC(=O)CSc1nnc(-c2cc(Cl)ccc2O)n1C	rRNA inh HTS -20 (no result: Xi reactivation, E-sel inducer)
CO[C@H]1CN(C)C(=O)c2cc(NC(=O)c3ccccc3)ccc2OC[C@@H](C)N(C)C[C@@H]1C	none
O=C(C[C@H]1C[C@H]2c3cc(NC(=O)c4cccnc4)ccc3O[C@H]2[C@H](CO)O1)NCc1ccccn1	none
C[C@@H]1CN([C@H](C)CO)C(=O)c2cc(NC(=O)Cn3cnnn3)ccc2O[C@H]1CN(C)Cc1ccc2c(c1)OCO2	none
COc1ccccc1CN(C)CC(=O)Nc1ccc(Cl)cc1C(F)(F)F	rRNA inh HTS -34 (no result: RAD54 inh, PglD DTNB)
CC(C)(Cc1ccc(O)cc1)NC(=O)CC(=O)N/N=C/c1ccc([N+](=O)[O-])cc1	rRNA inh HTS -17 (no result: RAD54 inh, E-sel inducer, PglD DTNB)
C[C@@H]1CCCCO[C@@H](CN(C)Cc2ccc(Cl)c(Cl)c2)[C@H](C)CN([C@H](C)CO)C(=O)c2cc(NC(=O)C3CCCCC3)ccc2O1	none
O=C(Cc1ccc(Br)cc1)OCC(=O)c1ccc[nH]1	rRNA inh HTS -23.2
Cc1[nH]c2ccccc2c1/C=N/Nc1ccccc1[N+](=O)[O-]	rRNA inh HTS -20 (no result: RAD54 inh, PglD DTNB)
COc1ccc(OC)c(S(=O)(=O)Nc2cccc3ccccc23)c1	rRNA inh HTS -25
O=C(NC(=S)Nc1ccc(S(=O)(=O)Nc2nccs2)cc1)c1ccccc1F	rRNA inh HTS -22 (no result: RAD54 inh, PglD DTNB)
O=C(Cc1c[nH]c2ccccc12)Nc1ccc(Nc2cccnc2)c(-c2cc(F)cc(F)c2)c1	none (no result: RAD54 inh, PglD DTNB)
Cc1nc(NC(=O)c2ccc(F)cc2)sc1C(=O)Nc1ccc2c(c1)CCC2	none (no result: rRNA inh HTS, RAD52 inh, Xi reactivation, E-sel inducer)
O=C(O)CC1C(=O)NCCN1Cc1cccs1 (stereo unspecified)	E-sel inducer 85 (no result: RAD54 inh, PglD DTNB)
C[C@@H]1CN([C@@H](C)CO)C(=O)c2cc(NS(=O)(=O)c3ccc(Cl)cc3)ccc2O[C@@H](C)CCCCO[C@H]1CN(C)C(=O)c1ccccc1	none
CCOC(=O)CCCc1ccc(/C(C)=N/NC(=S)NC)cc1	none (no result: RAD54 inh, E-sel inducer, PglD DTNB)
CC(=O)N(C)C[C@H]1OCc2ccccc2-c2c(n(C)c3ccccc23)C(=O)N([C@@H](C)CO)C[C@H]1C	none
OC(CC#CCN1CCCC1)(c1ccccc1)c1ccccc1	none (no result: RAD54 inh, PglD DTNB)
Cc1ccc2[nH]c(=O)c(CN(CCCN(C)C)C(=S)NCCc3ccccc3)cc2c1	rRNA inh HTS -36 (no result: RAD54 inh, PglD DTNB)
COc1ccccc1-c1ccc(C2[C@H]3CNC[C@@H]2N3Cc2cc(-c3ccccc3)on2)cc1 (stereo partly specified)	RAD52 inh 54 (no result: RAD54 inh, PglD DTNB)
Cc1cc(Cl)ccc1C(=O)C1CCCN(C(=O)c2cc(C(C)C)no2)C1 (stereo unspecified)	rRNA inh HTS -37
CN1C(=O)c2cc(NC(=O)Nc3ccccc3)ccc2OC[C@@H]2O[C@@H](CC(=O)O)CC[C@H]21	none (no result: RAD52 inh, RAD54 inh, PglD DTNB)
Cc1cccc(C(=O)NCC(=O)OCC(=O)c2cc(C)n(CC3CCCO3)c2C)c1 (stereo unspecified)	none (no result: RAD54 inh, PglD DTNB)
Cc1noc(C)c1NC(=O)N(C)C[C@@H]1Oc2ccc(NC(=O)Cn3cnnn3)cc2C(=O)N([C@@H](C)CO)C[C@@H]1C	E-sel inducer 103
CCOC(=O)CCCc1ccc(/C(C)=N/NC(N)=S)cc1	rRNA inh HTS -44.0 (no result: RAD54 inh, E-sel inducer, PglD DTNB)
CC(C)[C@@H]1CC[C@@H](C)C[C@H]1OC[B-](F)(F)F	none (no result: RAD54 inh, PglD DTNB)
Cc1cccc2cc(CN(CCCN(C)C)C(=S)NCCc3ccccc3)c(=O)[nH]c12	rRNA inh HTS -17
Cc1nc2ccccc2n1C(C)c1ccccc1 (stereo unspecified)	none
O=C(NC1CCN(C(=O)N2c3ccccc3Sc3ccccc32)CC1)c1ccccc1F	rRNA inh HTS -20 (no result: Xi reactivation, E-sel inducer)
CO[C@@H]1CN(C)C(=O)c2ccc(NC(C)=O)cc2OC[C@@H](C)N(C(=O)c2cnccn2)C[C@@H]1C	none (no result: RAD52 inh, RAD54 inh, PglD DTNB)
Cc1nnn(-c2nonc2N)c1C(=O)NNC(=O)c1ccc(Cl)c(Cl)c1	rRNA inh HTS -26.1 (no result: RAD54 inh, PglD DTNB)
N=C1SCC(=O)N1c1ncc(Cc2ccc(F)cc2)s1	rRNA inh HTS -47 (no result: E-sel inducer)
C[C@H](CO)N1C[C@H](C)[C@H](CN(C)C(=O)Nc2cccc3ccccc23)Oc2ccc(NC(=O)CCN3CCOCC3)cc2CC1=O	none
O=C(O)CN1C(=O)/C(=C\c2ccccc2OCc2ccc(F)cc2)SC1=S	rRNA inh HTS -39
